From PubChem BioAssay AID624176 (Southern Research Specialized Biocontainment Screening …, 2012) come the findings set out here.

pIC50: −log10 of the molar value. The source made the active and inactive calls.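 How the source made its calls: active means inhibition of 30% or more at any tested concentration; inactive means the rest.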

Chain of Aminopeptidase N (Plasmodium falciparum (isolate 3D7)) (O96935 whole entry, looked up): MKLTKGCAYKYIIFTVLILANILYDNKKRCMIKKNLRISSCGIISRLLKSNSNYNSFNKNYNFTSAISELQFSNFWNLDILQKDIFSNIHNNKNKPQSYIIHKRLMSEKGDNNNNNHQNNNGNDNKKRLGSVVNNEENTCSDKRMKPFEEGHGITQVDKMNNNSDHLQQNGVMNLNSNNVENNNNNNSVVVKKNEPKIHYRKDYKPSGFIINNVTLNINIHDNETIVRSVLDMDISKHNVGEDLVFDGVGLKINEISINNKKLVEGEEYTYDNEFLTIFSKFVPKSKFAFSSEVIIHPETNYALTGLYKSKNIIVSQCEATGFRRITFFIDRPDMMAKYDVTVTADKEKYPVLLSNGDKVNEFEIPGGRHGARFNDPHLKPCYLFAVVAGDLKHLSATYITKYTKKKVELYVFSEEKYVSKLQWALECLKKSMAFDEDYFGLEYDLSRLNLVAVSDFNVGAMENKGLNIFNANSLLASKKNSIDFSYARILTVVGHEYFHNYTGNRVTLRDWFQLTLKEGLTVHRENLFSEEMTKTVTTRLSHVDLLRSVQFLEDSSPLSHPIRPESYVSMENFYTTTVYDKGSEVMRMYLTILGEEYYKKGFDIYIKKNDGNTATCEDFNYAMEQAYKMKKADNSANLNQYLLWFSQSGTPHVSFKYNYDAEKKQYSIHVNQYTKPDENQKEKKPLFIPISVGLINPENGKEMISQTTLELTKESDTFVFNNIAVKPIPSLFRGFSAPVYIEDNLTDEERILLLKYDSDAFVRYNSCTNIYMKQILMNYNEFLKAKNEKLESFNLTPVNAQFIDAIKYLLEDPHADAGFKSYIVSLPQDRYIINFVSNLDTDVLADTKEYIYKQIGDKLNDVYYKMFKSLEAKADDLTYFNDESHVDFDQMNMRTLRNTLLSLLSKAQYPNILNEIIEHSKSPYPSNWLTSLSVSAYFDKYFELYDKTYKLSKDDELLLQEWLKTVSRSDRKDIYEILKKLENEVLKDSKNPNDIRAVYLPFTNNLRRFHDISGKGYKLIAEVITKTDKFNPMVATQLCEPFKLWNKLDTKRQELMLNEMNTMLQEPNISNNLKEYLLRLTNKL

The target of the first assay is Aminopeptidase N (Plasmodium falciparum (isolate 3D7)) (UniProt O96935). Kind of assay: inhibition of P. falciparum M1 aminopeptidase – biochemical, QFRET fluorogenic substrate, set 3, counter-screen for PfM18AAP inhibitor project, dose response (AID 624176). As to conditions: recombinant PfM1AAP, H-Leu-NHMec fluorogenic cleavage. In outline:
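Material: purified recombinant Plasmodium falciparum M1 alanyl aminopeptidase (PfM1AAP); Amount: enzyme 5 µg/mL; Replicates: each concentration tested in triplicate; Measure: IC50 from constrained four-parameter fit; Doses: ten concentrations, twofold dilution steps, highest 100 µM; Timing: reaction 90 min, room temperature; Buffer or medium: Tris-HCl pH 7.5 plus CoCl2; Signal: NHMec fluorescence at 370/460 nm.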
On the technique in general: The purpose of a counterscreen is to sort out artefacts and off-target activity.
`CCN(CCc1ccc(O)c(O)c1)c1c2ccccc2nc2ccccc12`: the pIC50 – broadly, the IC50 on a negative log10 scale, so that one unit is a factor of ten – was 4.00.

For the compound `CN(CCc1ccc(O)c(O)c1)c1ccnc2c(F)cccc12`, the negative-log IC50 (pIC50) was 4.08.

As for `Oc1ccc(CCNc2ccnc3cc(Cl)ccc23)cc1O`, the negative logarithm of the IC50 (pIC50) is 4.13.

As for `Cc1cc(N(C)CCc2ccc(O)c(O)c2)c2ccccc2n1`, the pIC50 is 4.00.

Consider `Oc1ccc(C2CCN(c3ccnc4ccccc34)C2)cc1O` (stereo not given), for which the negative logarithm of the IC50 (pIC50) was 4.33.

Turning to `Cc1cccc2c(NCCc3ccc(O)c(O)c3)ccnc12`, the pIC50 is 3.98.

With `CN(CCc1ccc(O)c(O)c1)c1ncnc2ccccc12`, the pIC50 was 4.21.

For `Oc1ccc(C2CCN(c3ccnc4ccccc34)CC2)cc1O`, the pIC50 is 4.13.

`CN(CCc1ccc(O)c(O)c1)c1ccnc2cc(Cl)ccc12`: the negative logarithm of the IC50 (pIC50) is 4.12.

As to `Oc1cccc(CCNc2ccnc3ccccc23)c1O`, the pIC50 was 4.25.

Still in this assay, the particulars now being: recombinant PfM1AAP, H-Leu-NHMec fluorogenic cleavage; at 100 µM (top of the series).
As to `COc1ccc(CCN(C)c2ccnc3c(F)cccc23)cc1OC`, the inhibition result is “inactive”.

For the compound `COc1ccc(CCN(C)c2ccnc3cc(Cl)ccc23)cc1OC`, the inhibition result was “inactive”.

With `CCN(CCc1ccc(OC)c(OC)c1)c1c2ccccc2nc2ccccc12`, the inhibition entry is “inactive”.

Turning to `COc1ccc(CCNc2ccnc3cc(Cl)ccc23)cc1OC`, the inhibition result is “inactive”.

For `CCOc1ccc2nccc(N(C)CCc3ccc(OC)c(OC)c3)c2c1`, the inhibition entry is “inactive”.

For `COc1ccc(CCNc2cc(C)nc3ccccc23)cc1OC`, the inhibition entry was “inactive”.

On to `COc1ccc(CCNc2c3c(nc4ccc(C)cc24)CCCC3)cc1OC`, for which the inhibition entry is “inactive”.

Consider `COc1ccc(CCCNc2c3c(nc4ccccc24)CCCC3)cc1OC`, for which the inhibition entry was “inactive”.

`COc1ccc(CCN(C)c2cc(C)nc3ccccc23)cc1OC`: the inhibition result is “inactive”.

As to `COc1ccc(C2CCN(c3ccnc4ccccc34)C2)cc1OC` (stereo not given), the inhibition entry was “inactive”.

`COc1ccc(CCN(C)c2ccnc3c(C)cccc23)cc1OC`: the inhibition result was “inactive”.

Take `COc1cc(Br)c(CCNc2c3c(nc4ccccc24)CCCC3)cc1OC`: the inhibition entry is “inactive”.

For the compound `COc1ccc(CCN(C)c2ncnc3ccccc23)cc1OC`, the inhibition result is “inactive”.

For `COc1ccc(CCNc2ccnc3c(C)cccc23)cc1OC`, the inhibition entry is “inactive”.

`COc1ccc(CCCN(C)c2c3ccccc3nc3ccccc23)cc1OC`: the inhibition result is “inactive”.

For `COc1ccc(CCNc2ccnc3c(F)cccc23)cc1OC`, the inhibition entry is “inactive”.

Turning to `COc1cc(Br)c(CCNc2c3ccccc3nc3ccccc23)cc1OC`, the inhibition result was “inactive”.

For the compound `COc1ccc(CCN(C)c2c3ccccc3nc3ccccc23)cc1OC`, the inhibition entry is “inactive”.

Take `COc1cc(Br)c(CCNc2ccnc3ccccc23)cc1OC`: the inhibition entry was “inactive”.

Take `COc1ccc(C2CCN(c3ccnc4ccccc34)CC2)cc1OC`: the inhibition entry is “inactive”.

In the case of `COc1ccc(CCNC(=O)c2cc(C)ccc2N)cc1OC`, the inhibition entry was “inactive”.

Consider `Clc1c2c(nc3ccccc13)CCCC2`, for which the inhibition entry was “inactive”.

For `COc1ccc(CCNc2ncnc3ccccc23)cc1OC`, the inhibition entry was “inactive”.

In the case of `Nc1c2ccccc2nc2ccccc12`, the inhibition entry was “inactive”.

Regarding `CCOc1ccc2nccc(NCCc3ccc(OC)c(OC)c3)c2c1`, the inhibition result was “inactive”.
